From PubChem BioAssay
ABHD5-PLIN5 inh – ABHD5-PLIN5 interaction inhibitors, primary screen, cell lysate, split luciferase complementation, luminescence. actives 0.78% (n = 360,000). AID 602281, 2012. Split G. princeps luciferase complementation, 4 h. Perilipin-5 (Homo sapiens) + 1-acylglycerol-3-phosphate O-acyltransferase ABHD5 (Homo …. inhibition, % at 4 µM;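 active = inhibition above the mean inhibition across every tested compound plus 3 SD, cut at about 22% in these data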;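 also: 0% = DMSO only wells and the 100% control is not disclosed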
Mdm2-MdmX inh – inhibitors of human Mdm2-MdmX association, primary screen, cell-based, luminescence, split luciferase, SaOS-2, uHTS | Protein Mdm4 (Homo sapiens) + E3 ubiquitin-protein ligase Mdm2 (Homo sapiens), … | SaOS-2 split-luciferase Mdm2/MdmX complementation | inhibition, % at 8 µM | actives 3% (n = 330,000);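 active = inhibition of at least 50% at 8 µM in the primary screen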
UPR CHOP act – activators of apoptotic CHOP UPR arm, primary screen, cell-based, CHO-CHOP luciferase reporter, luminescence, uHTS; AID 449763, 2010; actives 0.34% (n = 330,000); UPR activation; percent of tunicamycin response over DMSO baseline; activation, % at 10 µM;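 active = at 10 µM dose, activation of 40% or more, normalized to positive control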;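 also: 100% = tunicamycin at 10 µg/mL and 0% = DMSO alone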
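System: CHO-CHOP luciferase reporter cell line; amount: 500 cells/well; buffer or medium: F12 medium containing 10% fetal bovine serum; incubation: 6 h compound exposure at 37 °C after overnight seeding; measured by: luciferase luminescence after 10 min with Steady-Glo reagent; evaluation: % reporter activation, DMSO baseline versus tunicamycin full activation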
Granule exo inh – LAMP-1 surface exposure blockers, TALL-104 cells – cell-based, flow cytometry, MLPCN library, primary screen; TALL-104 LAMP-1 surface exposure; cells stimulated with thapsigargin and PMA; inhibition, % at 10 µM; actives 0.66% (n = 360,000);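 active = inhibition above about 55%, limit read from the data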
XBP1 UPR activ – activators of adaptive XBP1 UPR arm, primary screen, cell-based, CHO-XBP1 luciferase reporter, luminescence, uHTS | IRE1-XBP1 UPR activation; percent of tunicamycin response, DMSO as zero | activation, % at 20 µM | actives 0.33% (n = 330,000) | AID 463104, 2010;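 active = versus positive control, 20 µM dose yields 30% or more activation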;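 also: 100% = tunicamycin at 10 µg/mL and 0% = DMSO only wells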
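Material: CHO cell line with stable XBP1 luciferase reporter; buffer or medium: F12 medium containing 10% fetal bovine serum; compound: single point, 20 µM final compound, 1% DMSO; incubation: 6 h treatment, 37 °C; measured by: glow luminescence from Steady-Glo reagent; evaluation: activation, % of tunicamycin; control set: tunicamycin high, DMSO low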
Granule exo CP1 – inhibitors of lytic granule exocytosis, confirmation, TALL-104 cells, flow cytometry, Cherry Pick01; shares compounds with Granule exo inh; LAMP-1 externalization; stimulated with PMA plus thapsigargin; actives 11% (n = 1,500); AID 651954, 2012; inhibition, % at 10 µM; in the data active = inhibition above about 60%;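 also: 0% = stimulated vehicle wells and 100% = unstimulated wells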
The depositor's hits bear a star; ? = inconclusive; / = no result given; ! = a repeat was not active. Compounds with a hit are over-represented: about 4% of the library has one in this group of screens.

SMILES	ABHD5-PLIN5 inh	Mdm2-MdmX inh	UPR CHOP act	Granule exo inh	XBP1 UPR activ	Granule exo CP1
COc1ccccc1NC(=O)C1(c2ccccc2)CCCC1	0.3	20.2	-1.6	84.7*	-3.8	-2.8
CO/N=C/C(=N\Nc1ccc(OC)cc1)C(=O)c1ccc(F)cc1	3.0	25.1	-0.5	4.3	-0.3	/
CC(C)CC(=O)NC1(C(F)(F)F)NC(=O)N(c2ccccc2)C1=O (configuration not stated)	-3.2	-0.5	0.2	90.5*	10.4	-4.5
Cc1cc2cc(C)c(NCCNC(=O)c3ccccc3)nc2cc1C	11.4	-16.2	0.6	-1.7	6.5	/
Cc1cc(NC(=O)CCC(=O)NNC(=O)c2ccc(C(C)(C)C)cc2)no1	13.3	-44.9	2.5	-3.7	0.4	/
Cc1cccn2c(=O)c3cc(C(=O)NCCc4ccccc4)sc3nc12	-5.7	23.9	3.2	92.1*	1.9	-3.6
COC(=O)[C@H](Cc1c[nH]c2ccccc12)NC(=O)Cc1c[nH]c2ccccc12	-6.3	15.0	-1.0	65.6*	-5.3	-11.7
CCOc1ccc(C(=O)CCN2CCCCCC2)cc1	9.1	29.0	0.6	100.6*	-1.1	64.3*
Cc1nnc(NC(=O)C2CC(=O)N(c3ccc4c(c3)OCCO4)C2)s1 (configuration not stated)	-4.7	1.7	-0.3	4.1	-3.6	/
S=c1[nH]nc(COc2cccc(Cl)c2)n1Cc1ccccc1	-13.1	-36.7	-1.9	-1.0	-0.7	/
CC(=O)NS(=O)(=O)c1ccc(NC(=O)/C=C/c2cn(-c3ccccc3)nc2-c2ccccc2)cc1	7.2	13.6	1.0	?	-1.8	/
CCC1Oc2ccccc2N(CC(=O)NCCN2CCc3ccccc3C2)C1=O (configuration not stated)	-0.2	-3.2	-1.1	-0.7	-3.1	/
CC(=O)C1=CCC(c2ccco2)N(S(=O)(=O)c2ccc(C)cc2)C1 (configuration not stated)	-8.8	/	/	-1.3	/	/
N#Cc1nc(COc2ccccc2Cl)oc1NCc1ccc(F)cc1	-13.4	-1.8	-1.1	59.0*	-2.3	-13.7
O=C1CCC2CCCCC2(O)O1 (configuration not stated)	-0.5	22.7	-3.2	64.5*	-0.8	-3.0
COc1cc2nc(NC(=O)c3ccco3)sc(=O)c2cc1OC	3.0	2.1	-0.6	4.8	-0.2	/
NC(=O)C1CCN(C(=O)N2c3ccccc3Sc3ccccc32)CC1	2.8	13.6	-3.1	-0.8	-3.4	/
COc1ccc(NCC(=O)n2c(C)c(C)c3ccccc32)cc1	11.0	42.5	1.9	0.2	0.1	/
COc1ccccc1Nc1nc(NCc2ccco2)c2ccccc2n1	4.8	22.7	3.2	98.9*	1.3	22.9
CCCCCCSc1cccc(-c2nc3ccccn3c2NCc2ccccc2)c1	-11.5	-6.9	1.1	58.2*!	6.4	95.4*
COc1ccccc1NC(=O)c1cc(S(=O)(=O)N2CCc3ccccc32)ccc1F	-8.5	-6.5	-0.5	74.2*	-4.6	-12.1
COc1cc(/C=N/N2CCOCC2)ccc1OCc1ccccc1	-15.8	-0.3	0.5	-4.9	0.6	/
CCOC(=O)C1(CCOc2ccccc2)CCN(Cc2ccc(O)c(OC)c2)CC1	1.8	20.2	3.8	69.9*	5.7	-10.2
Cc1cc(N2CC34C=CC(O3)C(C(=O)O)C4C2=O)no1 (configuration not stated)	-1.0	30.7	-0.2	-1.5	-0.7	/
CCOC(=O)C1(CCOc2ccccc2)CCN(Cc2ccc3c(c2)OCCO3)CC1	-3.3	18.9	-1.0	82.7*	-3.4	-3.1
SMILES	ABHD5-PLIN5 inh	Mdm2-MdmX inh	UPR CHOP act	Granule exo inh	XBP1 UPR activ	Granule exo CP1
Cc1ccc(NC(=O)C2C3/C=C\CCCCC32)cc1 (configuration not stated)	-4.1	-35.7	3.3	-2.4	2.4	/
COc1ccccc1CNc1nc(NCCOc2ccccc2)c2sccc2n1	5.2	/	/	56.4*	/	45.4
CSc1cccc(NC(=O)c2cccc3cccnc23)c1	-0.2	-73.1	3.9	81.8*	-3.8	-14.3
CCOC(=O)c1c(NC(=O)C2CC2)sc(C)c1CC	-6.2	-9.6	-2.4	-0.3	3.3	/
COC(=O)C(Cc1c[nH]c2ccccc12)NC(=O)C(=O)c1c[nH]c2ccccc12 (configuration not stated)	-2.0	35.4	2.6	59.0*	-3.0	-11.7
COc1cccc(CN(C)C(=O)c2ccc(Oc3ccccc3)cc2)c1OC	3.6	-13.9	1.1	72.6*	-2.2	26.9
Cc1ccccc1Nc1nnc(SCC(=O)NCc2cccs2)s1	-1.9	-27.3	0.4	-9.6	-3.0	/
CCOc1cc(/C=C(\C#N)C(=O)NCC2CCCO2)ccc1OCC(N)=O (configuration not stated)	0.6	14.9	0.1	-1.6	0.8	/
CC1=Nc2ccccc2/C1=C\c1nc(-c2ccc(F)cc2)oc1O	3.8	12.9	1.8	76.1*	2.2	35.5
CCO[C@H]1OC(C(=O)NC2CC2)=C[C@@H](c2c[nH]c3ccccc23)[C@@H]1CCCO	2.7	-2.8	-0.7	56.5*	1.0	-13.2
CN(Cc1ccc(C#CCCO)cc1)CC1CCCN(CCc2ccc(Cl)cc2)C1 (configuration not stated)	5.7	29.1	-1.1	69.6*	-4.0	-10.2
Cc1c(C(=O)N(Cc2ccc(Cl)cc2)C2CCS(=O)(=O)C2)oc2ccccc12 (configuration not stated)	-0.9	-5.3	0.7	73.6*	0.1	-12.3
Cc1cc(C)cc(NC(=S)N=Nc2c(O)n(C)c3ccc(S(=O)(=O)N4CCOCC4)cc23)c1	-1.4	22.7	1.4	1.5	0.4	/
CC(C)CCNC(=O)C1CC2Cn3c(nc4cc(Cl)c(Cl)cc43)C2N1C (configuration not stated)	3.0	9.9	-1.5	61.8*	-2.9	-12.0
CCOC(=O)c1c(NC(=O)COC(=O)c2ccc(C)s2)sc2c1CC(C)(C)NC2(C)C	-4.8	30.3	1.0	63.9*	10.2	58.0
O=C(O)Cc1sc(=O)[nH]c1O	-6.2	/	/	97.3*	/	-14.0
CCOC(=O)c1c(NC(C)=O)sc2c(OC)c(Br)ccc12	1.9	21.5	-1.0	-0.5	1.2	/
COc1ccccc1/C=C/CN1CCCC(CO)(CCc2ccccc2)C1 (configuration not stated)	5.7	9.8	2.3	57.6*	-3.9	-4.8
COc1ccc(N2CCN(C(=O)c3ccc(CS(=O)c4cccc(C)c4)o3)CC2)cc1 (configuration not stated)	1.2	27.2	0.1	-0.2	-7.4	/
O=C(COC(=O)CCN1C(=O)c2ccccc2C1=O)Nc1ccc(S(=O)(=O)N2CCCC2)cc1	-1.0	20.9	1.2	-1.2	0.2	/
CCOC(=O)c1cccc(NC(=O)CN2CCN(c3ccc(OC)cc3)CC2)c1	5.4	-2.6	-1.4	-4.7	1.2	/
